Test results: ChEMBL document CHEMBL1134287, “Design and pharmacological activity of phosphinic acid based NAALADase inhibitors” (J Med Chem, 2001)

These compounds were tested against Glutamate carboxypeptidase 2 (Rattus norvegicus, UniProt P70627) (assay: Inhibitory concentration against rat brain NAALADase (Folate hydrolase)).
Chain of Glutamate carboxypeptidase 2 (P70627 whole entry): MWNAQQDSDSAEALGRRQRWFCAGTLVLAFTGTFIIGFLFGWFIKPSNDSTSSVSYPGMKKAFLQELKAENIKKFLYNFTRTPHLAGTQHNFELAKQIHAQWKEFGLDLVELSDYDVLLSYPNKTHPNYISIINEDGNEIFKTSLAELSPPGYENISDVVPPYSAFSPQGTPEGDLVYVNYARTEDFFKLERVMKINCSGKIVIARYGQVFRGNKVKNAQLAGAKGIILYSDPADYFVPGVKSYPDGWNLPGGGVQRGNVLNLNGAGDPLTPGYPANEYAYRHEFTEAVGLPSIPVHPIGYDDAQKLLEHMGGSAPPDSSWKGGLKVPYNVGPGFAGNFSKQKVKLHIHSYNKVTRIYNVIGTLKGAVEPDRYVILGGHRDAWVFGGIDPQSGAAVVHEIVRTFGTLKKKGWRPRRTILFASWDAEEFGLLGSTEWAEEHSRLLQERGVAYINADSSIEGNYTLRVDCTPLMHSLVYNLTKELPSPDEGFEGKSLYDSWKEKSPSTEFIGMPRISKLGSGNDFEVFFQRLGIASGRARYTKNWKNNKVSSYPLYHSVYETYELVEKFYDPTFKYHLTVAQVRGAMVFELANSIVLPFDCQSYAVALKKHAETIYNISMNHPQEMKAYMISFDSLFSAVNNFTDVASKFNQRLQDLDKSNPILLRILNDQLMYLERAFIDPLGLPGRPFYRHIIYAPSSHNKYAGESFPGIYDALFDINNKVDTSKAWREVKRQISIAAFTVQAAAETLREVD
Summary of the method: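 IC50 values were determined by a method described elsewhere, from two to four independent determinations each. The values refer to racemic material.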
Work on `Nc1cccc(CP(=O)(O)CC(CCC(=O)O)C(=O)O)c1` (stereo not given) yielded an IC50 of 143 nM. Work on `O=C(O)CCC(CP(=O)(O)C(O)c1ccncc1)C(=O)O` (stereo not given) yielded an IC50 of 10 nM. With `O=C(O)C(CCC1N=NN=N1)CP(=O)(O)O` (stereo not given) the IC50 was 175 nM. `O=C(O)C(CCc1ccccc1)CP(=O)(O)O` (stereo not given) showed an IC50 of 199 nM. `O=C(O)C(Cc1ccccc1)CP(=O)(O)O` (stereo not given) was tested, and the IC50 was 548 nM. `Cc1ccc(CP(=O)(O)CC(CCC(=O)O)C(=O)O)cc1` (stereo not given) gave an IC50 of 68 nM. `O=C(O)CCC(CP(=O)(O)CNCc1ccccc1)C(=O)O` (stereo not given) gave an IC50 of 59 nM. Compound `O=C(O)CCC(CP(=O)(O)Cc1cc(C(F)(F)F)cc(C(F)(F)F)c1)C(=O)O` (stereo not given) has an IC50 of 55 nM. `O=C(O)CCC(CP(=O)(O)Cc1c(F)c(F)c(F)c(F)c1F)C(=O)O` (stereo not given) was tested, and the IC50 was 82 nM. Compound `O=C(O)CCC(CP(=O)(O)CC(CCC(=O)O)C(=O)O)C(=O)O` (stereo not given) has an IC50 of 0.5 nM. `O=C(O)CCC(CP(=O)(O)CCc1ccccc1)C(=O)O` (stereo not given) was tested, and the IC50 was 149 nM. `COc1ccc(NCP(=O)(O)CC(CCC(=O)O)C(=O)O)cc1` (stereo not given) gave an IC50 of 3 nM. `CCCP(=O)(O)CC(CCC(=O)O)C(=O)O` (stereo not given) was tested, and the IC50 was 360 nM. `O=C(O)CCC(CP(=O)(O)Cc1ccccc1)C(=O)O` (stereo not given) gave an IC50 of 53 nM. `CC(CP(=O)(O)CC(CCC(=O)O)C(=O)O)C(=O)O` (stereo not given) was tested, and the IC50 was 1.5 nM. With `O=C(O)CCC(CP(=O)(O)CC(Cc1ccccc1)C(=O)O)C(=O)O` (stereo not given) the IC50 was 2 nM. Compound `O=C(O)CCC(CP(=O)(O)Cc1ccccc1F)C(=O)O` (stereo not given) has an IC50 of 156 nM. `O=C(O)CCC(CP(=O)(O)C(O)c1cccc(F)c1)C(=O)O` (stereo not given) was tested, and the IC50 was 16 nM. Work on `CC(CP(=O)(O)CC(CCC(=O)O)C(=O)O)C(=O)OCc1ccccc1` (stereo not given) yielded an IC50 of 95 nM. Compound `O=C(O)CCCC(CP(=O)(O)O)C(=O)O` (stereo not given) has an IC50 of 185 nM. Compound `O=C(O)CCC(CP(=O)(O)c1ccccc1)C(=O)O` (stereo not given) has an IC50 of 2930 nM. `O=C(O)CC(CP(=O)(O)O)C(=O)O` (stereo not given) gave an IC50 of 2200 nM. In the case of `O=C(O)C(Cc1cccc(O)c1)CP(=O)(O)O` (stereo not given), the IC50 is reported as 508 nM. In the case of `N#CCCC(CP(=O)(O)O)C(=O)O` (stereo not given), the IC50 is reported as 335 nM. With `O=C(O)CCC(CP(=O)(O)Cc1cc(F)cc(F)c1)C(=O)O` (stereo not given) the IC50 was 49 nM.
